Data on 16 compounds can be found in ChEMBL document CHEMBL1145348, “Synthesis and biochemical evaluation of a range of potent benzyl imidazole-based compounds as potential inhibitors of the enzyme complex 17alpha-hydroxylase/17,20-lyase (P450(17alpha))” (Bioorg Med Chem Lett, 2006).

Test [1] addresses T1, Steroid 17-alpha-hydroxylase/17,20 lyase (Rattus norvegicus, UniProt P11715).
T1 sequence (P11715 whole entry): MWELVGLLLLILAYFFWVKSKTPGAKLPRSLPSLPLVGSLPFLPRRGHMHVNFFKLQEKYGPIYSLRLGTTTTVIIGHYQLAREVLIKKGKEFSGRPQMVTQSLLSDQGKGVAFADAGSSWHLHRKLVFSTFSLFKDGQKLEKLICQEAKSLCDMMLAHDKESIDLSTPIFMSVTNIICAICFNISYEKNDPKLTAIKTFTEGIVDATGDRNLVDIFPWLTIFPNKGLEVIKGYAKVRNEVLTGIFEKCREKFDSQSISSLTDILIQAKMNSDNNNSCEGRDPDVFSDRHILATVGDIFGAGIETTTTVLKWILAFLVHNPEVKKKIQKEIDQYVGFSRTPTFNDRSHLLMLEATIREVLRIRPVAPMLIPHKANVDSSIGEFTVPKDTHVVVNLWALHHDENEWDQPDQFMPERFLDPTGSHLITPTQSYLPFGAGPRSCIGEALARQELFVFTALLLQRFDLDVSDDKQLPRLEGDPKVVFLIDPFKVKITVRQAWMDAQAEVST
In words: Inhibition of rat microsomal 17,20-lyase component of P450-17alpha. In a few lines:
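Rat testicular microsomes (final 0.23 mg/mL protein) incubated at 37 °C for 30 min in 50 mM sodium phosphate pH 7.4 with NADPH generating system and radiolabelled 17α-hydroxyprogesterone (1 μM), inhibitor added in ethanol. Ether extraction, TLC (DCM/ethyl acetate 4:1) with carrier steroids, ³H scintillation counting versus no-inhibitor controls. IC50 from five or more concentrations in triplicate, linear regression of inhibition versus log[I].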

The target in test [2] is T1, Steroid 17-alpha-hydroxylase/17,20 lyase. In words: Inhibition of rat microsomal 17-alpha-hydroxylase component of P450-17alpha. In a few lines:
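Microsomal enzyme (final 0.16 mg/mL) preincubated mixture at 37 °C, 15 min reaction in 50 mM sodium phosphate pH 7.4 with NADPH generating system and radiolabelled progesterone (1.5 μM); inhibitor in ethanol. Ether extraction, TLC (DCM/ethyl acetate 7:3) with carrier steroids, ³H counting against uninhibited controls. IC50 from ≥5 concentrations in triplicate by linear regression of inhibition versus log[I].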

Usually IC50 stands for the concentration needed to halve the response being measured. Higher therefore signals weaker potency in that assay. Regarding `O=[N+]([O-])c1ccc(Cn2ccnc2)cc1`, the IC50 worked out at 7.17 µM in test [1] and 25.4 µM in test [2].
For `Oc1ccc(Cn2ccnc2)cc1`, the results for the IC50 in test [1] and in test [2] were 8.22 µM and 72.1 µM, respectively.
As for `Clc1cc(Cl)cc(Cn2ccnc2)c1`, the results for the IC50 in test [1] and in test [2] were 3.34 µM and 22.6 µM, respectively.
`Brc1ccc(Cn2ccnc2)cc1`: the 50% inhibitory concentration (IC50) in test [1] is 6.76 µM; in test [2], 53.4 µM.
Taken in the same sequence, the figures for `Brc1cc(Br)cc(Cn2ccnc2)c1` were 3.16 µM and 25.9 µM.
With `Cc1ccc(Cn2ccnc2)cc1`, the values for the 50% inhibitory concentration (IC50) in test [1] and in test [2] were 8.81 µM and 50.6 µM, respectively.
Taken in the same sequence, the figures for `FC(F)(F)c1cc(Cn2ccnc2)cc(C(F)(F)F)c1` were 19.5 µM and 245 µM.
Turning to `N#Cc1ccc(Cn2ccnc2)cc1`, the IC50 in test [1] worked out at 7.67 µM; in test [2], 40.3 µM.
For `Fc1ccc(Cn2ccnc2)cc1F`, the IC50 came to 9.6 µM in test [1] and 70.7 µM in test [2].
On the same counts, the results for `Fc1ccc(Cn2ccnc2)cc1` are 18.4 µM and 86.6 µM.
`Clc1ccc(Cn2ccnc2)cc1Cl`: the results for the 50% inhibitory concentration (IC50) in test [1] and in test [2] were 2.07 µM and 12.2 µM, respectively.
On the same counts, the results for `Ic1ccc(Cn2ccnc2)cc1` are 1.58 µM and 10.1 µM.
On the same counts, the results for `Clc1ccc(Cn2ccnc2)cc1` are 2.81 µM and 31.6 µM.
Taken in the same sequence, the figures for `Fc1cc(F)cc(Cn2ccnc2)c1` were 11.8 µM and 83.1 µM.
Consider `c1ccc(Cn2ccnc2)cc1` [BENZYLIMIDAZOLE], for which the IC50 in test [1] was determined as 39.1 µM; in test [2], 215 µM.
As for `CC(=O)N1CCN(c2ccc(OCC3COC(Cn4ccnc4)(c4ccc(Cl)cc4Cl)O3)cc2)CC1` (configuration not stated) [KETOCONAZOLE], the IC50 in test [1] stood at 1.66 µM; in test [2] it was 3.76 µM.
